ChEMBL document CHEMBL1629563, “Pharmacokinetic and safety evaluation of BILR 355, a second-generation nonnucleoside reverse transcriptase inhibitor, in healthy volunteers” (Antimicrob Agents Chemother, 2008)

Tests used:
Homo sapiens [1] = assay: Toxicity in healthy human assessed as occurrence of nausea at 75 mg, po administered as single dose relative to control; assay type: organism-based; details: in vivo
Homo sapiens [2] = assay: Toxicity in healthy human assessed as occurrence of increase in alanine aminotransferase level at 75 mg, po administered as single dose relative to control; assay type: organism-based; details: in vivo
Homo sapiens [3] = assay: Toxicity in healthy human assessed as occurrence of increase in alanine aminotransferase level at 100 mg, po administered as single dose relative to control; assay type: organism-based; details: in vivo
Homo sapiens [4] = assay: Toxicity in healthy human assessed as occurrence of constipation at 5 mg, po administered as single dose relative to control; assay type: organism-based; details: in vivo
Homo sapiens [5] = assay: Toxicity in healthy human assessed as occurrence of palpitations at 50 mg, po administered as single dose relative to control; assay type: organism-based; details: in vivo
Homo sapiens [6] = assay: Toxicity in healthy human assessed as occurrence of herpes simplex at 100 mg, po administered as single dose relative to control; assay type: organism-based; details: in vivo
Homo sapiens [7] = assay: Toxicity in healthy human assessed as occurrence of frequent bowel movements at 5 mg, po administered as single dose relative to control; assay type: organism-based; details: in vivo
Homo sapiens [8] = assay: Toxicity in healthy human assessed as occurrence of frequent bowel movements at 50 mg, po administered as single dose relative to control; assay type: organism-based; details: in vivo
Homo sapiens [9] = assay: Toxicity in healthy human assessed as occurrence of frequent bowel movements at 75 mg, po administered as single dose relative to control; assay type: organism-based; details: in vivo
[10] = Apparent oral clearance in healthy human at 12.5 mg, po administered as single dose coadministered with 100 mg of ritonavir; assay type: ADME, organism-based; details: in vivo
How it was run: (§1)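 Healthy male volunteers, fasted. Ritonavir 100 mg given 10 h before and again together with single oral BILR 355 in PEG solution. EDTA plasma sampled predose to 144 h. LC-MS/MS assay after protein precipitation. Noncompartmental analysis, AUC by linear up/log down trapezoidal rule; Vss = CL/F·(MRTp.o. − 1/Ka).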

[11] = Apparent oral clearance in healthy human at 62.5 mg, po administered as single dose coadministered with 100 mg of ritonavir; assay type: ADME, organism-based; details: in vivo; how it was run: as §1
[12] = Apparent volume of distribution in terminal phase in healthy human at 87.5 mg, po administered as single dose coadministered with 100 mg of ritonavir; assay type: ADME, organism-based; details: in vivo, read-out: Vz/F
How it was run: (§2)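 Healthy male volunteers, fasted overnight, got one oral dose of BILR 355 in PEG solution with 200 ml water. Ritonavir 100 mg was given 10 h before and again with the dose. Plasma was sampled (EDTA) from predose to 144 h and assayed by validated LC-MS/MS. Cmax and Vz/F came from noncompartmental analysis. Vss/F = CL/F·(MRTp.o. − 1/Ka), with Ka from compartmental modelling.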

[13] = Apparent volume of distribution in terminal phase in high fat fed healthy human at 50 mg, po administered as single dose coadministered with 100 mg of ritonavir; assay type: ADME, organism-based; details: in vivo, read-out: Vz/F
How it was run: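 Fed cohort: healthy males ate an FDA-recipe high-fat breakfast (about 150/250/500-600 cal from protein/carbohydrate/fat) 30 min before a 50 mg oral dose of BILR 355 in PEG solution. Ritonavir 100 mg was given 10 h before and with the dose. Plasma was sampled over 144 h and assayed by LC-MS/MS. Noncompartmental analysis gave Cmax and Vz/F. Vss/F = CL/F·(MRTp.o. − 1/Ka).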

[14] = Apparent volume of distribution at steady state in healthy human at 5 mg, po administered as single dose coadministered with 100 mg of ritonavir; assay type: ADME, organism-based; details: in vivo, read-out: Vss/F; how it was run: as §2
[15] = Renal clearance in healthy human at 62.5 mg, po administered as single dose coadministered with 100 mg of ritonavir by high-pressure liquid chromatography-tandem mass spectrometry/mass spectrometry method; assay type: ADME, organism-based, Kidney; details: in vivo, read-out: CL_renal (converted)
Homo sapiens [16] = assay: Toxicity in healthy human assessed as occurrence of fatigue at 37.5 mg, po administered as single dose coadministered with 100 mg of ritonavir; assay type: organism-based; details: in vivo
Homo sapiens [17] = assay: Toxicity in healthy human assessed as occurrence of fatigue at 87.5 mg, po administered as single dose coadministered with 100 mg of ritonavir; assay type: organism-based; details: in vivo
Homo sapiens [18] = assay: Toxicity in high fat fed healthy human assessed as occurrence of maculopapular rash at 50 mg, po administered as single dose coadministered with 100 mg of ritonavir; assay type: organism-based; details: in vivo
[19] = AUC (0 to last) in healthy human at 12.5 mg, po administered as single dose; assay type: ADME, organism-based; design: dose 12.5 mg, route oral, time 0 - last; details: plasma
How it was run: (§3)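 Healthy male volunteers, six active plus two placebo per dose group, single oral dose in PEG solution with 200 ml water after overnight fast; breakfast 60 to 90 min post-dose. EDTA plasma sampled predose to 144 h. Assayed by validated LC-MS/MS after protein precipitation. Noncompartmental analysis, AUC by linear up/log down trapezoidal rule; Vss = CL/F·(MRTp.o. − 1/Ka).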

[20] = Cmax in healthy human at 5 mg, po administered as single dose by high-pressure liquid chromatography-tandem mass spectrometry/mass spectrometry method; assay type: ADME, organism-based; design: dose 5 mg, route oral; details: in vivo
How it was run: (§4)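 Single fasting oral dose of BILR 355 in PEG solution with 200 ml tap water, given to healthy males. Standard breakfast came 60-90 min after the dose. EDTA plasma was sampled predose to 144 h, stored below −18°C and assayed by LC-MS/MS after protein precipitation. Noncompartmental analysis gave Vz/F. Vss/F = CL/F·(MRTp.o. − 1/Ka), with Ka from compartmental modelling.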

[21] = Tmax in healthy human at 75 mg, po administered as single dose; assay type: ADME, organism-based; details: in vivo
[22] = Apparent oral clearance in healthy human at 5 mg, po administered as single dose; assay type: ADME, organism-based; details: in vivo; how it was run: as §3
[23] = Apparent oral clearance in healthy human at 25 mg, po administered as single dose; assay type: ADME, organism-based; details: in vivo; how it was run: as §3
Homo sapiens [24] = assay: Toxicity in healthy human assessed as occurrence of abdominal pain at 75 mg, po administered as single dose relative to control; assay type: organism-based, Abdomen; details: in vivo
[25] = Apparent volume of distribution in terminal phase in healthy human at 75 mg, po administered as single dose; assay type: ADME, organism-based; details: in vivo, read-out: Vz/F; how it was run: as §4
[26] = Apparent volume of distribution in terminal phase in healthy human at 100 mg, po administered as single dose; assay type: ADME, organism-based; details: in vivo, read-out: Vz/F; how it was run: as §4
[27] = Renal clearance in healthy human at 100 mg, po administered as single dose by high-pressure liquid chromatography-tandem mass spectrometry/mass spectrometry method; assay type: ADME, organism-based, Kidney; details: in vivo, read-out: CL_renal (converted)
[28] = AUC (0 to infinity) in healthy human at 12.5 mg, po administered as single dose coadministered with 100 mg of ritonavir; assay type: ADME, organism-based; design: dose 12.5 mg, route oral, time infinity; details: plasma; how it was run: as §1
[29] = AUC (0 to infinity) in healthy human at 50 mg, po administered as single dose coadministered with 100 mg of ritonavir; assay type: ADME, organism-based; design: dose 50 mg, time infinity, route oral; details: plasma; how it was run: as §1
[30] = AUC (0 to infinity) in healthy human at 62.5 mg, po administered as single dose coadministered with 100 mg of ritonavir; assay type: ADME, organism-based; design: dose 62.5 mg, time infinity, route oral; details: plasma; how it was run: as §1
[31] = Tmax in healthy human at 5 mg, po administered as single dose coadministered with 100 mg of ritonavir; assay type: ADME, organism-based; details: in vivo
Homo sapiens [32] = assay: Toxicity in healthy human assessed as occurrence of fatigue at 12.5 mg, po administered as single dose relative to control; assay type: organism-based; details: in vivo
Homo sapiens [33] = assay: Toxicity in healthy human assessed as occurrence of headache at 100 mg, po administered as single dose relative to control; assay type: organism-based; details: in vivo

## CCN1c2ncc(CCOc3cc[n+]([O-])c4ccccc34)cc2C(=O)N(C)c2cccnc21 [BILR 355]
Homo sapiens [1]
  Activity: 0%
Homo sapiens [2]
  Activity: 0%
Homo sapiens [3]
  Activity: 0%
Homo sapiens [4]
  Activity: 0%
Homo sapiens [5]
  Activity: 0%
Homo sapiens [6]
  Activity: 0%
Homo sapiens [7]
  Activity: 0%
Homo sapiens [8]
  Activity: 0%
Homo sapiens [9]
  Activity: 16.7%
[10]
  CL/F: 112 mL/min
[11]
  CL/F: 141 mL/min
[12]
  Vd/F: 114 L
[13]
  Vd/F: 100 L
[14]
  Vd/F: 166 L
[15]
  CL renal: 7.17 mL/min
Homo sapiens [16]
  Activity: 0%
Homo sapiens [17]
  Activity: 0%
Homo sapiens [18]
  Activity: 0%
[19]
  AUC(0-t): 56.2 ng·h/mL
[20]
  Cmax: 4.36 ng/mL
[21]
  Tmax: 0.667 h
[22]
  CL/F: 2480 mL/min
[23]
  CL/F: 3400 mL/min
Homo sapiens [24]
  Activity: 16.7%
[25]
  Vd/F: 832 L
[26]
  Vd/F: 213 L
[27]
  CL renal: 9.85 mL/min
[28]
  AUC(0-inf): 1960 ng·h/mL
[29]
  AUC(0-inf): 6800 ng·h/mL
[30]
  AUC(0-inf): 7630 ng·h/mL
[31]
  Tmax: 5.71 h
Homo sapiens [32]
  Activity: 20%
Homo sapiens [33]
  Activity: 0%
